According to ChEMBL document CHEMBL4007408, “Identification of Novel Triazole-Based Nicotinamide Phosphoribosyltransferase (NAMPT) Inhibitors Endowed with Antiproliferative and Antiinflammatory Activity” (J Med Chem, 2017):
The source made the active and inactive calls. No cut-off for these calls is given here.

Columns and labels:
[1] = tested on: Liver; assay: Drug metabolism in Wistar Han rat liver microsomes assessed as compound hydrolysis by measuring 8-(4-(pyridin-3-yl)-1H-1,2,3-triazol-1-yl)octanoic acid formation after 60 mins by LC-ESI-MS analysis; format: ADME, microsome
Procedure, shortened: (§1)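 Hydrolytic metabolites were identified by LC-ESI-MSn after 60 min at 37 °C. Incubations used 50 μM substrate with rat or human liver microsomes (1.0 mg/ml) in 50 mM Tris-HCl pH 7.4, 3.3 mM MgCl2 and 1% acetonitrile. Samples without the NADPH-regenerating system were also run, and residual substrate in them was measured.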

[2] = tested on: Liver; assay: Drug metabolism in human liver microsomes assessed as compound hydrolysis by measuring 8-(4-(pyridin-3-yl)-1H-1,2,3-triazol-1-yl)octanoic acid formation after 60 mins by LC-ESI-MS analysis; format: ADME, microsome; procedure, shortened: as §1
[3] = Drug metabolism in human liver microsomes assessed as mixed function oxidase mediated compound cleavage by measuring compound remaining after 60 mins in presence of NADPH-regenerating system by LC-UV analysis; format: ADME; conditions: read-out: Stability
Procedure, shortened: (§2)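 Substrate at 50 μM final, with rat or human liver microsomes at 1.0 mg/ml protein, in 50 mM Tris-HCl pH 7.4. Mix held 3.3 mM MgCl2, 1% acetonitrile and an NADPH-regenerating system (1.3 mM β-NADP, 3.3 mM glucose 6-phosphate, 0.4 U/ml G6PDH). Shaken 60 min at 37 °C, stopped with ice-cold acetonitrile. LC-UV gave % residual substrate versus a no-microsome control, mean of two replicates.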

[4] = Drug metabolism in Wistar Han rat liver microsomes assessed as mixed function oxidase mediated compound cleavage by measuring compound remaining after 60 mins in presence of NADPH-regenerating system by LC-UV analysis; format: ADME; conditions: read-out: Stability; procedure, shortened: as §2
[5] = tested on: Liver; assay: Drug metabolism in Wistar Han rat liver microsomes assessed as compound hydrolysis by measuring 2-aminobiphenyl formation after 60 mins by LC-ESI-MS analysis; format: ADME, microsome; conditions: 1 h; procedure, shortened: as §1
[6] = tested on: Liver; assay: Drug metabolism in human liver microsomes assessed as compound hydrolysis by measuring 2-aminobiphenyl formation after 60 mins by LC-ESI-MS analysis; format: ADME, microsome; conditions: 1 h; procedure, shortened: as §1
[7] = tested on: Mus musculus; assay: Downregulation of NAMPT expression in DNBS-induced BALB/c mouse colitis model at 20 mg/kg, ip bid administered for 3 days post DNBS challenge by Western blot analysis; format: functional, organism-based
[8] = Apparent aqueous solubility of the compound; format: physicochemical; conditions: buffer
Procedure, shortened: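 Kinetic solubility was measured by filtration. Compound from a 10 mM DMSO stock was diluted in PBS pH 7.4 to nominal 500 and 200 μM, shaken 90 min at room temperature and filtered. Filtrate was diluted 4:1 with acetonitrile and absorbance read at 260/280 nm. Concentration came from a calibration curve (3.13–500 μM in 80:20 PBS/acetonitrile, 5% DMSO; r2 >0.85) × 1.25. Run in duplicate.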

[9] = tested on: Mus musculus; assay: Antiinflammatory activity of DSS-induced […] mouse colitis model assessed as disease activity index at 20 mg/kg administered daily for 7 days post DSS challenge (reference value: 6); format: functional
[10] = tested on: A2780; assay: Antitumor activity against human A2780 cells xenografted in athymic nu/nu Harlan mouse assessed as reduction in tumor growth at 10 mg/kg, ip bid administered for 8 consecutive days; format: functional, organism-based
[11] = tested on: Mus musculus; assay: Drug metabolism in athymic Nu/Nu Harlan mouse blood assessed as N-oxide metabolite formation at 10 mg/kg, iv administered as single dose up to 24 hrs by LC-ESI-MS analysis; format: ADME, organism-based; conditions: in vivo
[12] = tested on: Mus musculus; assay: In vivo inhibition of NAMPT in DNBS-induced BALB/c mouse colitis model assessed as reduction in erosion at 20 mg/kg, ip bid administered for 3 days post DNBS challenge; format: functional, organism-based
[13] = Drug metabolism in Wistar Han rat liver microsomes assessed as mixed function oxidase mediated compound degradation after 60 mins in presence of NADPH-regenerating system by LC-UV analysis; format: ADME; conditions: 1 h; procedure, shortened: as §2
[14] = target: Nicotinamide phosphoribosyltransferase (Mus musculus, UniProt Q99KQ4); assay: Inhibition of recombinant mouse NAMPT expressed in bacterial expression system using nicotinamide as substrate after 1 hr by fluorescence based NMNAT-3 enzyme coupled assay; conditions: read-out: IC50
[15] = Clearance in athymic Nu/Nu Harlan mouse at 10 mg/kg, iv administered as single dose up to 24 hrs by LC-ESI-MS analysis; format: ADME, organism-based; conditions: in vivo
[16] = Drug metabolism in human liver microsomes assessed as mixed function oxidase mediated compound degradation after 60 mins in presence of NADPH-regenerating system by LC-UV analysis; format: ADME; conditions: 1 h; procedure, shortened: as §2
[17] = tested on: Mus musculus; assay: Antiinflammatory activity of DSS-induced […] mouse colitis model assessed as reduction in neutrophil infiltration by measuring myeloperoxidase levels at 20 mg/kg administered daily for 7 days post DSS challenge by ELISA; format: functional, organism-based
[18] = target: Nicotinamide phosphoribosyltransferase (Homo sapiens, UniProt P43490); assay: Inhibition of NAMPT in human Jurkat T cells assessed as reduction in NAD levels; format: cell-based
[19] = tested on: Mus musculus; assay: Antiinflammatory activity of DSS-induced […] mouse colitis model assessed as reversion of changes in colon length at 20 mg/kg administered daily for 7 days post DSS challenge; format: functional, organism-based
[20] = AUC in athymic Nu/Nu Harlan mouse at 10 mg/kg, iv administered as single dose up to 24 hrs by LC-ESI-MS analysis; format: ADME, organism-based; design: time < 24 hr, dose 10 mg/kg, route intravenous; conditions: in vivo
[21] = Half life in athymic Nu/Nu Harlan mouse at 10 mg/kg, iv administered as single dose up to 24 hrs by LC-ESI-MS analysis; format: ADME, organism-based; conditions: in vivo
[22] = tested on: Mus musculus; assay: In vivo inhibition of NAMPT in DNBS-induced BALB/c mouse colitis model assessed as reduction in mucosal congestion at 20 mg/kg, ip bid administered for 3 days post DNBS challenge; format: functional, organism-based
[23] = tested on: Liver; assay: Drug metabolism in Wistar Han rat liver microsomes assessed as pyridine N-oxidation after 60 mins in presence of NADPH-regenerating system by LC-UV analysis; format: ADME, microsome; conditions: 1 h
Procedure, shortened: (§3)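 Metabolites were characterized by LC-ESI-MSn on supernatants of 60 min, 37 °C incubations. Each used 50 μM substrate with rat or human liver microsomes (1.0 mg/ml protein) in 50 mM Tris-HCl pH 7.4 with 3.3 mM MgCl2, 1% acetonitrile and an NADPH-regenerating system. Reactions were quenched with cold acetonitrile and centrifuged.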

[24] = tested on: Fibrosarcoma cell; assay: Antitumor activity against mouse fibrosarcoma cells allografted in athymic nu/nu Harlan mouse
[25] = tested on: Liver; assay: Stability in Wistar Han rat liver microsomes after 60 mins by LC-ESI-MS analysis; format: ADME, microsome; conditions: 1 h
[26] = tested on: Mus musculus; assay: Toxicity in athymic nu/nu Harlan mouse xenografted with human A2780 cells assessed as body weight loss at 10 mg/kg, ip bid administered for 8 consecutive days measured through out study; format: organism-based; conditions: in vivo
[27] = tested on: Mus musculus; assay: In vivo inhibition of NAMPT in DNBS-induced BALB/c mouse colitis model assessed as reduction in loss of body weight at 20 mg/kg, ip bid administered for 3 days post DNBS challenge; format: functional, organism-based
[28] = tested on: Liver; assay: Drug metabolism in human liver microsomes assessed as pyridine N-oxidation after 60 mins in presence of NADPH-regenerating system by LC-UV analysis; format: ADME, microsome; conditions: 1 h; procedure, shortened: as §3
[29] = tested on: A2780; assay: Cytotoxicity against human A2780 cells assessed as reduction in cell viability; format: functional, cell-based
[30] = tested on: Mus musculus; assay: In vivo inhibition of NAMPT in DNBS-induced BALB/c mouse colitis model assessed as reduction in neutrophil infiltration by measuring myeloperoxidase levels at 20 mg/kg, ip bid administered for 3 days post DNBS challenge by ELISA; format: functional, organism-based
[31] = tested on: Mus musculus; assay: In vivo inhibition of NAMPT in DNBS-induced BALB/c mouse colitis model assessed as reduction in hemorrhagic ulcerations at 20 mg/kg, ip bid administered for 3 days post DNBS challenge; format: functional, organism-based
[32] = tested on: Liver; assay: Stability in human liver microsomes after 60 mins by LC-ESI-MS analysis; format: ADME, microsome; conditions: 1 h
[33] = tested on: Mus musculus; assay: Antiinflammatory activity of DSS-induced […] mouse colitis model assessed as improved general condition at 20 mg/kg administered daily for 7 days post DSS challenge; format: functional, organism-based
[34] = tested on: Mus musculus; assay: Antiinflammatory activity of DSS-induced […] mouse colitis model assessed as reduction in loss of body weight at 20 mg/kg administered daily for 7 days post DSS challenge; format: functional, organism-based
[35] = tested on: SH-SY5Y; assay: Cytotoxicity against human SH-SY5Y cells assessed as reduction in cell viability after 56 hrs by MTT assay; format: functional, cell-based; conditions: Homo sapiens, SH-SY5Y, 56 h; read-out: EC50
[36] = tested on: Mammary cancer cell; assay: Antitumor activity against mouse mammary cancer cells allografted in athymic nu/nu Harlan mouse
[37] = Volume of distribution in athymic Nu/Nu Harlan mouse at 10 mg/kg, iv administered as single dose up to 24 hrs by LC-ESI-MS analysis; format: ADME, organism-based; conditions: in vivo
[38] = tested on: Liver; assay: Drug metabolism in human liver microsomes assessed as aliphatic hydroxylation of paraffin linkers by LC-ESI-MS or LC-UV analysis; format: ADME, microsome; procedure, shortened: as §3
[39] = Stability in Wistar Han rat liver microsomes assessed as mixed function oxidase mediated compound cleavage after 60 mins in presence of NADPH-regenerating system by LC-UV analysis; format: ADME; conditions: 1 h; procedure, shortened: as §2
[40] = tested on: Liver; assay: Drug metabolism in Wistar Han rat liver microsomes assessed as aliphatic hydroxylation of paraffin linkers by LC-ESI-MS or LC-UV analysis; format: ADME, microsome; procedure, shortened: as §3
[41] = tested on: Liver; assay: Drug metabolism in Wistar Han rat liver microsomes assessed as oxidative N-dealkylation by LC-ESI-MS or LC-UV analysis; format: ADME, microsome; procedure, shortened: as §3
[42] = tested on: Liver; assay: Drug metabolism in Wistar Han rat liver microsomes assessed as aromatic hydroxylation of biphenyl moiety by LC-ESI-MS or LC-UV analysis; format: ADME, microsome; procedure, shortened: as §3
[43] = tested on: Liver; assay: Drug metabolism in human liver microsomes assessed as oxidative N-dealkylation by LC-ESI-MS or LC-UV analysis; format: ADME, microsome; procedure, shortened: as §3
[44] = tested on: Liver; assay: Drug metabolism in human liver microsomes assessed as aromatic hydroxylation of biphenyl moiety by LC-ESI-MS or LC-UV analysis; format: ADME, microsome; procedure, shortened: as §3
[45] = tested on: Liver; assay: Stability in human liver microsomes assessed as mixed function oxidase mediated compound cleavage after 60 mins in presence of NADPH-regenerating system by LC-UV analysis; format: ADME, microsome; conditions: 1 h; procedure, shortened: as §2

Sequence of Nicotinamide phosphoribosyltransferase (Mus musculus, UniProt Q99KQ4) (Q99KQ4 whole entry): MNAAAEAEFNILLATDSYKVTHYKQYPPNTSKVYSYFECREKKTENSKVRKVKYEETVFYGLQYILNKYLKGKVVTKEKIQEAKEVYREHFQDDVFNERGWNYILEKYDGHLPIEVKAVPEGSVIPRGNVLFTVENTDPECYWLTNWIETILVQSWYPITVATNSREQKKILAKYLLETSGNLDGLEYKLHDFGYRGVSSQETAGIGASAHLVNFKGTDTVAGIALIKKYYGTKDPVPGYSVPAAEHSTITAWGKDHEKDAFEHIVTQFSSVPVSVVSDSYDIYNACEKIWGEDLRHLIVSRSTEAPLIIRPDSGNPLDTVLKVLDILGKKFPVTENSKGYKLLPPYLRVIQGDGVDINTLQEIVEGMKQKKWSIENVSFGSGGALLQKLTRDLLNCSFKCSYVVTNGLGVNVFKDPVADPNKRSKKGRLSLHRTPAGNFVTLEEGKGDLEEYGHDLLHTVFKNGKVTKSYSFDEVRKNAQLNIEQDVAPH
Sequence of Nicotinamide phosphoribosyltransferase (Homo sapiens, UniProt P43490) (P43490 whole entry): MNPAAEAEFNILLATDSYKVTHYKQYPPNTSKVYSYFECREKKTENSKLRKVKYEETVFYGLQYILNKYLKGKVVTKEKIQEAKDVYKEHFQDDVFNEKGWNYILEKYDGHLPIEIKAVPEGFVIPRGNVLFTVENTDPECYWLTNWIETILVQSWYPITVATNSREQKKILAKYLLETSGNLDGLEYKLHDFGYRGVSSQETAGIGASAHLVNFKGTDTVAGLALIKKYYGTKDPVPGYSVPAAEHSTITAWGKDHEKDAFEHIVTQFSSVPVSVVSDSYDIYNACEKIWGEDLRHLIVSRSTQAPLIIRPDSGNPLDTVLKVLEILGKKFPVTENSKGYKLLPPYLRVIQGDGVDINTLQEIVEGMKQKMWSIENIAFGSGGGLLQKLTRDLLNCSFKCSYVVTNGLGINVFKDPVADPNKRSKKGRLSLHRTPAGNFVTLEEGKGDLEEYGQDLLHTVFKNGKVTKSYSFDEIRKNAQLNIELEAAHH

SMILES | remaining at 1 h [3] [%] | remaining at 1 h [4] [%] | inhibition [7] | solubility [8] | inhibition [10] | Drug metabolism [11] | inhibition [12] | IC50 [14] [nM] | clearance [15] [mL/min/kg] | IC50 [18] [nM] | AUC at 24 h [20] [ng·h/mL] | half-life [21] [h] | inhibition [22] | Drug metabolism [23] | Activity [24] | Stability [25] | Activity [26] | inhibition [27] | Stability [32] | EC50 [35] [nM] | further results
O=C(CCCCCCCn1cc(-c2cccnc2)nn1)Nc1ccccc1-c1ccccc1 | 45 | 26 | – | – | – | – | – | – | – | – | – | – | – | – | – | – | – | – | – | – | Drug metabolism [1]: Metabolite_Detected; Drug metabolism [2]: Metabolite_Detected; Drug metabolism [5]: Metabolite_Detected; Drug metabolism [6]: Metabolite_Detected
c1ccc(-c2ccccc2OCCCCCCn2cc(-c3cccnc3)nn2)cc1 | 49 | 31 | Active | Insoluble | Active | Metabolite_Notdetected | Active | 3.8 | 194 | 6.7 | 859 | 1.89 | Active | Metabolite_Detected | Active | Stable | Non-Toxic | Active | Stable | 5.2 | Activity_index [9]: 2.5; Drug metabolism [13]: Metabolite_Detected; Drug metabolism [16]: Metabolite_Detected; Activity [17]: Active; Activity [19]: Active; Drug metabolism [28]: Metabolite_Detected; IC50 [29]: 3 nM; inhibition [30]: Active; inhibition [31]: Active; Activity [33]: Active; Activity [34]: Active; Activity [36]: Active; Vd [37]: 31.8 L/kg
O=C(NCCCCCCCn1cc(-c2cccnc2)nn1)c1ccccc1-c1ccccc1 | 88 | 45 | – | – | – | – | – | 3.1 | – | 4.9 | – | – | – | – | – | Stable | – | – | Stable | 5.8 | Drug metabolism [38]: Metabolite_Detected; Stability [39]: Stable; Drug metabolism [40]: Metabolite_Detected; Drug metabolism [41]: Metabolite_Detected; Drug metabolism [42]: Metabolite_Detected; Drug metabolism [43]: Metabolite_Detected; Drug metabolism [44]: Metabolite_Detected; Stability [45]: Stable
O=C(/C=C/c1cccnc1)NCCCCC1CCN(C(=O)c2ccccc2)CC1 [DAPORINAD] | 92 | 62 | Active | Soluble | Active | Metabolite_Detected | Active | 4.9 | 22.8 | – | 6470 | 0.37 | Active | Metabolite_Detected | Active | Stable | Non-Toxic | Active | Stable | 3.4 | Stability [39]: Stable; Drug metabolism [28]: Metabolite_Detected; IC50 [29]: 4.2 nM; inhibition [30]: Active; inhibition [31]: Active; Stability [45]: Stable; Activity [36]: Active; Vd [37]: 0.8 L/kg
